The results in this text go back to ChEMBL document CHEMBL1649510, “Nonsense and missense mutations in FCY2 and FCY1 genes are responsible for flucytosine resistance and flucytosine-fluconazole cross-resistance in clinical isolates of Candida lusitaniae” (2009).

Each structure is given as a SMILES string. ≈ marks a conversion by molar mass, not a printed value. Some results are limits rather than exact numbers.

Common to all, as to assay type: functional
In experiment [1] the test system is Clavispora lusitaniae. The experiment in a line: Antifungal activity against Candida lusitaniae CL38-5 expressing FCY21 gene by microdilution method. An outline of the steps: (§1)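 CLSI broth microdilution using twofold dilutions in RPMI 1640 with about 10³ cells/ml, incubated 48 h at 35°C. Final ranges were 0.5–256 μg/ml flucytosine and 0.25–128 μg/ml fluconazole. Cross-resistance was tested with a flucytosine gradient at constant fluconazole (8 or 16 μg/ml). MIC was read by automated plate reader as the lowest concentration giving 50% growth inhibition versus the drug-free control.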
In general terms: Broth dilution looks for growth in wells or tubes with falling amounts of substance.

The subject of experiment [2] is Clavispora lusitaniae. The experiment in a line: Antifungal activity against fcy1-deficient Candida lusitaniae by microdilution method. Summed up: as §1
For experiment [3], the system named is Clavispora lusitaniae. The experiment in a line: Antifungal activity against REPF URA3 fcy1-deficient Candida lusitaniae by microdilution method. An outline of the steps: as §1
For experiment [4], the system named is Clavispora lusitaniae. The experiment in a line: Antifungal activity against Candida lusitaniae CL174 by microdilution method. Summed up:
as §1

The test system of experiment [5] is Clavispora lusitaniae. The experiment in a line: Antifungal activity against Candida lusitaniae CL26 by microdilution method. Summed up:
as §1

The subject of experiment [6] is Clavispora lusitaniae. The experiment in a line: Antifungal activity against Candida lusitaniae CL38 by microdilution method. Summed up: as §1
Experiment [7] relates to Clavispora lusitaniae. The experiment in a line: Antifungal activity against Candida lusitaniae CL32 by microdilution method. An outline of the steps: as §1
Experiment [8] deals with Clavispora lusitaniae. The experiment in a line: Antifungal activity against Candida lusitaniae CL38-5 expressing URA3 gene by microdilution method. An outline of the steps: as §1
Experiment [9] has as its system Clavispora lusitaniae. The experiment in a line: Antifungal activity against Candida lusitaniae CL29 by microdilution method. An outline of the steps: as §1
Experiment [10] deals with Clavispora lusitaniae. The experiment in a line: Antifungal activity against Candida lusitaniae CL42 by microdilution method. Summed up:
as §1

The subject of experiment [11] is Clavispora lusitaniae. The experiment in a line: Antifungal activity against Candida lusitaniae CL48 by microdilution method. Summed up:
as §1

For experiment [12], the system named is Clavispora lusitaniae. The experiment in a line: Antifungal activity against Candida lusitaniae 42720 by microdilution method. Summed up: as §1
Experiment [13] deals with Clavispora lusitaniae. The experiment in a line: Antifungal activity against fcy1(1-119)-deficient Candida lusitaniae by microdilution method. An outline of the steps: as §1
Experiment [14] deals with Clavispora lusitaniae. The experiment in a line: Antifungal activity against fcy1(1-26)-deficient Candida lusitaniae by microdilution method. An outline of the steps: as §1
Experiment [15] concerns Clavispora lusitaniae. The experiment in a line: Antifungal activity against Candida lusitaniae CL119 by microdilution method. Summed up:
as §1

Experiment [16] concerns Clavispora lusitaniae. The experiment in a line: Antifungal activity against Candida lusitaniae 6936 by microdilution method. Summed up: as §1
Experiment [17] has as its system Clavispora lusitaniae. The experiment in a line: Antifungal activity against Candida lusitaniae CL31 by microdilution method. Summed up: as §1
In experiment [18] the test system is Clavispora lusitaniae. The experiment in a line: Antifungal activity against Candida lusitaniae CL38-5 expressing FCY2 gene by microdilution method. Summed up:
as §1

In experiment [19] the test system is Clavispora lusitaniae. The experiment in a line: Antifungal activity against Candida lusitaniae CL128 by microdilution method. An outline of the steps: as §1
The test system of experiment [20] is Clavispora lusitaniae. The experiment in a line: Antifungal activity against Candida lusitaniae CL216 by microdilution method. An outline of the steps:
as §1

One may read the MIC as the lowest concentration found to suppress growth. The low end stands for greater potency, the high end for weaker potency. Turning to `Nc1nc(=O)[nH]cc1F` [FLUCYTOSINE], the MIC is 32 µg/mL (≈ 248 µM) against Clavispora lusitaniae [1]; 128 µg/mL (≈ 992 µM) with Clavispora lusitaniae [2]; at most 0.5 µg/mL with Clavispora lusitaniae [3]; 64 µg/mL (≈ 496 µM) with Clavispora lusitaniae [4]; 64 µg/mL (≈ 496 µM) with Clavispora lusitaniae [5]; 32 µg/mL (≈ 248 µM) in the experiment with Clavispora lusitaniae [6]. Besides, the MIC was 128 µg/mL (≈ 992 µM) against Clavispora lusitaniae [7]; 32 µg/mL (≈ 248 µM) against Clavispora lusitaniae [8]; 128 µg/mL (≈ 992 µM) against Clavispora lusitaniae [9]; 64 µg/mL (≈ 496 µM) against Clavispora lusitaniae [10]; 32 µg/mL (≈ 248 µM) with Clavispora lusitaniae [11]; at most 0.5 µg/mL with Clavispora lusitaniae [12]. Moreover, the MIC in the experiment on Clavispora lusitaniae [13] is 128 µg/mL (≈ 992 µM); in the experiment on Clavispora lusitaniae [14], 128 µg/mL (≈ 992 µM); in the experiment on Clavispora lusitaniae [15], 32 µg/mL (≈ 248 µM); against Clavispora lusitaniae [16] it was at most 0.5 µg/mL; in the experiment on Clavispora lusitaniae [17], 32 µg/mL (≈ 248 µM); with Clavispora lusitaniae [18], at most 0.5 µg/mL. Further, the MIC in the experiment on Clavispora lusitaniae [19] and with Clavispora lusitaniae [20] was 32 µg/mL (≈ 248 µM) each time.
In the case of `OC(Cn1cncn1)(Cn1cncn1)c1ccc(F)cc1F` [FLUCONAZOLE], the MIC with Clavispora lusitaniae [1] was 2 µg/mL (≈ 6.53 µM); with Clavispora lusitaniae [2], 2 µg/mL (≈ 6.53 µM); in the experiment on Clavispora lusitaniae [3], 2 µg/mL (≈ 6.53 µM); against Clavispora lusitaniae [4], 1 µg/mL (≈ 3.27 µM); against Clavispora lusitaniae [5] it was at most 0.25 µg/mL; in the experiment with Clavispora lusitaniae [6] it was 2 µg/mL (≈ 6.53 µM). Further, the MIC in the experiment on Clavispora lusitaniae [7] is at most 0.25 µg/mL; with Clavispora lusitaniae [8], 2 µg/mL (≈ 6.53 µM); in the experiment with Clavispora lusitaniae [9], 2 µg/mL (≈ 6.53 µM); against Clavispora lusitaniae [10], 4 µg/mL (≈ 13.1 µM); in the experiment on Clavispora lusitaniae [11] it was 2 µg/mL (≈ 6.53 µM); against Clavispora lusitaniae [12], 2 µg/mL (≈ 6.53 µM). Besides, the MIC against Clavispora lusitaniae [13] amounted to 2 µg/mL (≈ 6.53 µM); against Clavispora lusitaniae [14], 2 µg/mL (≈ 6.53 µM); against Clavispora lusitaniae [15], 1 µg/mL (≈ 3.27 µM); against Clavispora lusitaniae [16] it was 2 µg/mL (≈ 6.53 µM); in the experiment with Clavispora lusitaniae [17], 2 µg/mL (≈ 6.53 µM); in the experiment with Clavispora lusitaniae [18], 2 µg/mL (≈ 6.53 µM). The minimum inhibitory concentration (MIC) against Clavispora lusitaniae [19] and in the experiment on Clavispora lusitaniae [20] was 1 µg/mL (≈ 3.27 µM) throughout.
